Here are results for 5 compounds from ChEMBL document CHEMBL1152977, “Phenolic glycosides from Alangium salviifolium leaves with inhibitory activity on LPS-induced NO, PGE(2), and TNF-alpha production” (Bioorg Med Chem Lett, 2009).

In series [1] the test system is RAW264.7. Put plainly: Antiinflammatory activity in LPS-stimulated mouse RAW264.7 cells assessed as NO production at 10 uM treated 1 hr before LPS challenge measured after 24 hrs by Griess reagent assay (RVb= 28.72 +/- 1.31 uM). It is filed as functional. The procedure, abridged: (§1)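 Culture medium (phenol red-free) collected after 1 h compound pretreatment then 24 h with LPS 1 µg/mL; mixed 1:1 with Griess reagent (1% sulfanilamide in 5% phosphoric acid plus 0.1% naphthylethylenediamine-HCl), 10 min room temperature, absorbance 550 nm. Nitrite quantified against NaNO2 serial-dilution standard curve, fresh medium as blank. L-NIL 10 µM positive control; means ± S.E.M., three independent experiments.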

In series [2] the test system is RAW264.7. As to the kind of experiment: Antiinflammatory activity in LPS-stimulated mouse RAW264.7 cells assessed as PGE2 production at 10 uM treated 1 hr before LPS challenge measured after 24 hrs by enzyme immunoassay (RVb=11.5 +/- 0.36 uM). In kind it is functional.
Series [3] relates to RAW264.7. Put plainly: Cytotoxicity against LPS-stimulated mouse RAW264.7 cells assessed as cell viability at 50 uM after 24 hrs by MTT assay. The conditions noted are these: raw264.7, 24 h. It is filed as cell-based. The procedure, abridged: (§2)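 MTT viability assay on RAW 264.7 cells at up to 50 µM for 24 h, run both with and without LPS.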
The subject of series [4] is RAW264.7. As to the kind of experiment: Cytotoxicity against mouse RAW264.7 cells assessed as cell viability at 50 uM after 24 hrs by MTT assay. In kind it is cell-based. The note with it: raw264.7, 24 h. The procedure, abridged:
as §2

Series [5] relates to RAW264.7. Put plainly: Antiinflammatory activity in mouse RAW264.7 cells assessed as inhibition of LPS-stimulated NO production treated 1 hr before LPS challenge measured after 24 hrs by Griess reagent assay. It is filed as functional, cell-based. In a few lines: as §1
Series [6] relates to RAW264.7. Put plainly: Antiinflammatory activity in mouse RAW264.7 cells assessed as decrease in LPS-stimulated PGE2 production treated 1 hr before LPS challenge measured after 24 hrs by enzyme immunoassay. It is filed as functional, cell-based. The procedure, abridged:
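Cells pre-incubated 1 h with compound (5, 25, 50 µM tested), then LPS 1 µg/mL for 24 h; PGE2 in culture medium quantified by EIA kit per manufacturer. NS-398 10 µM positive control; means ± S.E.M. of three independent experiments, Student's t-test versus LPS-treated group.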

Series [7] relates to RAW264.7. Put plainly: Antiinflammatory activity in LPS-stimulated mouse RAW264.7 cells assessed as TNFalpha production at 5 uM treated 1 hr before LPS challenge measured after 24 hrs by enzyme immunoassay (RVb=46.7 +/- 4.8 uM). In kind it is functional.
In series [8] the test system is RAW264.7. As to the kind of experiment: Antiinflammatory activity in LPS-stimulated mouse RAW264.7 cells assessed as TNFalpha production at 25 uM treated 1 hr before LPS challenge measured after 24 hrs by enzyme immunoassay (RVb=46.7 +/- 4.8 uM). It is filed as functional.
Series [9] concerns RAW264.7. As to the kind of experiment: Antiinflammatory activity in LPS-stimulated mouse RAW264.7 cells assessed as TNFalpha production at 50 uM treated 1 hr before LPS challenge measured after 24 hrs by enzyme immunoassay (RVb=46.7 +/- 4.8 uM). In kind it is functional.

On to `CC(=N)NCCCC[C@H](N)C(=O)O` [L-NIL], for which the Activity in the series on RAW264.7 [1] was 11.3 µM.
`CS(=O)(=O)Nc1ccc([N+](=O)[O-])cc1OC1CCCCC1` [NS-398]: the Activity in the series with RAW264.7 [2] is 3.2 ng/mL.
For the compound `O=C(OCc1ccc(O[C@@H]2O[C@H](CO)[C@@H](O)[C@H](O)[C@H]2O)c(O)c1)c1ccccc1` [SALVIIFOSIDE A], the Activity result in the series on RAW264.7 [3] was “Non-toxic”; with RAW264.7 [4], “Non-toxic”; in the series with RAW264.7 [5] it was “Dose-dependent effect”; in the series with RAW264.7 [6], “Dose-dependent effect”.
For the compound `O=C(/C=C/c1ccccc1O)OCc1ccc(O[C@@H]2O[C@H](CO)[C@@H](O)[C@H](O)[C@H]2O)c(O)c1` [SALVIIFOSIDE B], the Activity entry is “Non-toxic” with RAW264.7 [3]; “Non-toxic” in the series with RAW264.7 [4]; “Dose-dependent effect” in the series with RAW264.7 [5]; “Dose-dependent effect” in the series with RAW264.7 [6]; 43.2 ng/mL in the series with RAW264.7 [7]; 24.4 ng/mL with RAW264.7 [8]. The Activity in the series on RAW264.7 [9] worked out at 11.2 ng/mL.
As for `COc1ccccc1/C=C/C(=O)OCc1ccc(O[C@@H]2O[C@H](CO)[C@@H](O)[C@H](O)[C@H]2O)c(O)c1` [SALVIIFOSIDE C], the Activity entry in the series with RAW264.7 [3] was “Non-toxic”; with RAW264.7 [4] it was “Non-toxic”; with RAW264.7 [5], “Dose-dependent effect”; in the series on RAW264.7 [6], “Dose-dependent effect”.
